Each block holds one compound with its values, some of them ahead of it.
How the values were obtained:
Cynomolgus monkey [1] = test: Dose normalized volume of distribution at steady state in cynomolgous monkey at 10 mg/kg, po and 2 mg/kg, iv; type: ADME, organism-based, Macaca fascicularis; conditions: in vivo
Procedure, shortened: (§1)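 Cynomolgus monkeys fasted overnight, then given 10 mg/kg orally as a suspension in 0.5% methylcellulose, 0.3% Tween-80 and 1% NMP. IV bolus of 2 mg/kg in 70% PEG-400:30% water. Oral values normalized to 5 mg/kg. Plasma analysed by non-compartmental methods.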

Cynomolgus monkey [2] = test: Dose normalized Cmax in cynomolgous monkey at 10 mg/kg, po and 2 mg/kg, iv; type: ADME, organism-based, Macaca fascicularis; conditions: in vivo; procedure, shortened: as §1
Hepatitis C virus [3] = test: Antiviral activity against Hepatitis C virus genotype 1a infected in human Huh cells assessed as inhibition of viral replication by RT-PCR-based replicon assay; type: functional, cell-based, Hepacivirus hominis; conditions: subtype 1a
Procedure, shortened: (§2)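 HCV replicon EC50 determined in duplicate, using either a GT1b luciferase reporter read-out or RT-PCR quantification of replicon RNA.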

[4] = Clearance in cynomolgous monkey at 2 mg/kg, iv; type: ADME, organism-based, Macaca fascicularis; parameters: dose 2 mg/kg, route intravenous; conditions: cynomolgus monkey, in vivo
Procedure, shortened: (§3)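 Animals fasted overnight. Oral dose given as a suspension in 0.5% methylcellulose, 0.3% Tween-80 and 1% NMP. IV bolus of 2 mg/kg given in 70% PEG-400:30% water. N = 3 per dose and per route. Plasma kept on ice, spun at 4 °C and stored at about −20 °C. Calibration standards prepared in blank plasma, LOQ 7 ng/mL. Non-compartmental analysis.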

[5] = Bioavailability in dog at 5 mg/kg, po and 2 mg/kg, iv; type: ADME, organism-based, Canis lupus familiaris; conditions: in vivo; procedure, shortened: as §3
[6] = Inhibition of Hepatitis C virus genotype 1b C-terminal truncated NS5B RNA dependent RNA polymerase delta21 expressed in Escherichia coli by scintillation proximity assay; parameters: species or system Hepatitis C virus subtype 1b
Procedure, shortened: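 Biochemical polymerase inhibition using a C-terminally truncated GT1b NS5BΔ21 construct. Values are the mean of duplicate measurements (n ≥ 2).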

Cynomolgus monkey [7] = test: Dose normalized AUC in cynomolgous monkey at 10 mg/kg, po and 2 mg/kg, iv; type: ADME, organism-based, Macaca fascicularis; conditions: in vivo; procedure, shortened: as §1
[8] = Cmax in rat at 5 mg/kg, po and 2 mg/kg, iv; type: ADME, organism-based; conditions: in vivo; procedure, shortened: as §3
Cynomolgus monkey [9] = test: Dose normalized half life in cynomolgous monkey at 10 mg/kg, po and 2 mg/kg, iv; type: ADME, organism-based, Macaca fascicularis; conditions: in vivo; procedure, shortened: as §1
[10] = AUC in dog at 5 mg/kg, po and 2 mg/kg, iv; type: ADME, organism-based, Canis lupus familiaris; conditions: plasma; procedure, shortened: as §3
[11] = Half life in dog at 5 mg/kg, po and 2 mg/kg, iv; type: ADME, organism-based, Canis lupus familiaris; conditions: in vivo; procedure, shortened: as §3
[12] = Bioavailability in rat at 5 mg/kg, po and 2 mg/kg, iv; type: ADME, organism-based; conditions: in vivo; procedure, shortened: as §3
Hepatitis C virus [13] = test: Antiviral activity against Hepatitis C virus genotype 1b infected in human Huh cells assessed as inhibition of viral replication by luciferase reporter assay; type: functional, cell-based, Hepacivirus hominis; procedure, shortened: as §2
[14] = Half life in dog liver microsomes at 2 uM; type: ADME, Canis lupus familiaris
Procedure, shortened: (§4)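 Stability in liver microsomes with 2 µM initial compound concentration; half-life recorded.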

[15] = Cmax in dog at 5 mg/kg, po and 2 mg/kg, iv; type: ADME, organism-based, Canis lupus familiaris; conditions: in vivo; procedure, shortened: as §3
Hepatitis C virus [16] = test: Antiviral activity against Hepatitis C virus genotype 1b infected in human Huh cells assessed as inhibition of viral replication by RT-PCR-based replicon assay; type: functional, cell-based, Hepacivirus hominis; procedure, shortened: as §2
[17] = Dose normalized bioavailability in cynomolgous monkey at 10 mg/kg, po and 2 mg/kg, iv; type: ADME, organism-based, Macaca fascicularis; conditions: cynomolgus monkey, in vivo, read-out: F/dose; procedure, shortened: as §1
[18] = Permeability coefficient, Kp for ratio of drug uptake in liver to plasma in rat; type: ADME
Rattus norvegicus = test: Dose normalized Cmax in rat at 10 mg/kg, po; type: ADME, organism-based; parameters: dose 10 mg/kg, route oral; conditions: in vivo
Procedure, shortened: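 Rats dosed orally at 10 mg/kg as a suspension in 0.5% methylcellulose, 0.3% Tween-80 and 1% NMP. Plasma Cmax normalized to 5 mg/kg.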

[19] = Half life in cynomolgous monkey liver microsomes at 2 uM; type: ADME, Macaca fascicularis; conditions: cynomolgus monkey; procedure, shortened: as §4
[20] = Ratio of drug up take in liver to plasma of rat at 5 mg/kg, po measured at 6 hrs post dose; type: ADME, organism-based; parameters: dose 5 mg/kg, route oral
[21] = AUC in rat at 5 mg/kg, po and 2 mg/kg, iv; type: ADME, organism-based; conditions: plasma; procedure, shortened: as §3
[22] = Half life in human liver microsomes at 2 uM; type: ADME; procedure, shortened: as §4
[23] = Plasma concentration in rat at 4 mg/kg, po as cassette dosing measured at 1 hr post dose; type: ADME, organism-based; parameters: dose 4 mg/kg, route oral
Procedure, shortened: (§5)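 Cassette dosing: a mixture of 4 compounds, each at 4 mg/kg, given orally to 2 fasted rats in 0.5% methylcellulose, 0.3% Tween-80 and 1% NMP. Plasma sampled at 1 and 2 h. Liver/plasma ratio determined at 2 h.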

[24] = Permeability from apical to basolateral side of human Caco2 cells; type: ADME, cell-based; conditions: Caco-2, read-out: permeability
Procedure, shortened: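 Caco-2 permeability measured in the apical-to-basolateral direction, reported in cm/s.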

[25] = Plasma concentration in rat at 4 mg/kg, po as cassette dosing measured at 2 hrs post dose; type: ADME, organism-based; parameters: dose 4 mg/kg, route oral; procedure, shortened: as §5
[26] = Cytotoxicity against human HuH7 cells assessed as reduction in cell viability by MTT assay; type: cell-based; conditions: Huh-7 cells, read-out: TC50 (the source's name)
Procedure, shortened: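 Cytotoxicity (TC50) measured by MTT read-out in the Huh-7 cell line.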

[27] = Ratio of drug up take in liver to plasma of rat at 4 mg/kg, po as cassette dosing measured at 2 hrs post dose; type: ADME, organism-based; parameters: dose 4 mg/kg, route oral; procedure, shortened: as §5
[28] = Half life in rat liver microsomes at 2 uM; type: ADME; procedure, shortened: as §4
[29] = Cmax in rat at 5 mg/kg, po; type: ADME, organism-based; parameters: dose 5 mg/kg, route oral; conditions: in vivo
Procedure, shortened: (§6)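 Rats fasted overnight, then given a single compound orally at 5 mg/kg in 0.5% methylcellulose, 0.3% Tween-80 and 1% NMP. Plasma Cmax measured. Liver/plasma concentration ratio taken at 8 h for single-compound dosing.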

[30] = Lipophilicity, log D of the compound at pH 7.4; type: physicochemical; conditions: buffer
Macaca mulatta [31] = test: AUC in rhesus monkey at 5 mg/kg, po and 2 mg/kg, iv; conditions: plasma
Macaca mulatta [32] = test: Volume of distribution at steady state in rhesus monkey at 5 mg/kg, po and 2 mg/kg, iv; conditions: in vivo, read-out: Vdss
[33] = Clearance in rat at 2 mg/kg, iv; type: ADME, organism-based; parameters: dose 2 mg/kg, route intravenous; conditions: in vivo; procedure, shortened: as §3
[34] = Volume of distribution at steady state in rat at 5 mg/kg, po and 2 mg/kg, iv; type: ADME, organism-based; conditions: in vivo, read-out: Vdss; procedure, shortened: as §3
[35] = Clearance in rhesus monkey at 2 mg/kg, iv; conditions: in vivo
[36] = Clearance in dog at 2 mg/kg, iv; type: ADME, organism-based, Canis lupus familiaris; parameters: dose 2 mg/kg, route intravenous; conditions: in vivo; procedure, shortened: as §3
Macaca mulatta [37] = test: Cmax in rhesus monkey at 5 mg/kg, po and 2 mg/kg, iv; conditions: in vivo
[38] = Half life in rat at 5 mg/kg, po and 2 mg/kg, iv; type: ADME, organism-based; conditions: in vivo; procedure, shortened: as §3
[39] = Ratio of drug up take in liver to plasma of rat at 5 mg/kg, po measured at 8 hrs post dose; type: ADME, organism-based; parameters: dose 5 mg/kg, route oral; procedure, shortened: as §6
[40] = Half life in rhesus monkey liver microsomes at 2 uM
[41] = Volume of distribution at steady state in dog at 5 mg/kg, po and 2 mg/kg, iv; type: ADME, organism-based, Canis lupus familiaris; conditions: in vivo, read-out: Vdss; procedure, shortened: as §3
Macaca mulatta [42] = test: Bioavailability in rhesus monkey at 5 mg/kg, po and 2 mg/kg, iv; conditions: in vivo
Macaca mulatta [43] = test: Half life in rhesus monkey at 5 mg/kg, po and 2 mg/kg, iv; conditions: in vivo

SMILES: CCOc1nc(NC(=O)C2(NC(=O)c3ccc4c(C5CCCC5)c(-c5ncc(Cl)cn5)n(C)c4c3)CCC2)cnc1/C=C/C(=O)O
EC50 (Hepatitis C virus [3]): 34 nM
half-life at 2 µM [22]: 2.43 h
IC50 [6]: 100 nM
concentration at 1 h [23]: 2.1 µM
EC50 (Hepatitis C virus [13]): 20 nM
Papp A→B [24]: 13 ×10⁻⁶ cm/s
concentration at 2 h [25]: 0.9 µM
CC50 [26]: > 10000 nM
Kp at 2 h [27]: 5
half-life at 2 µM [28]: > 5 h

SMILES: CCOc1cc(NC(=O)C2(NC(=O)c3ccc4c(C5CCCC5)c(-c5ncc(Cl)cn5)n(C)c4c3)CCC2)nnc1/C=C/C(=O)O
half-life at 2 µM [22]: 2.27 h
IC50 [6]: 80 nM
logD [30]: 3.4
EC50 (Hepatitis C virus [13]): 360 nM
Papp A→B [24]: 1.6 ×10⁻⁶ cm/s
CC50 [26]: > 10000 nM
half-life at 2 µM [28]: 3.78 h

SMILES: CCOc1nc(NC(=O)C2(NC(=O)c3ccc4c(C5CCCC5)c(-c5ncc(Cl)cn5)n(C)c4c3)CCC2)ccc1/C=C/C(=O)O
AUC (Macaca mulatta [31]): 8.9 µM·h
Vd (Macaca mulatta [32]): 0.06 L/kg
EC50 (Hepatitis C virus [3]): 27 nM
bioavailability [5]: 40%
IC50 [6]: 85 nM
clearance [33]: 3.1 mL/min/kg
Vd [34]: 0.28 L/kg
clearance [35]: 1.5 mL/min/kg
Cmax [29]: 5.9 µM
clearance [36]: 0.9 mL/min/kg
Cmax (Macaca mulatta [37]): 2.6 µM
Cmax [8]: 5.8 µM
logD [30]: > 5.9
half-life [38]: 1.5 h
AUC [10]: 56 µM·h
Kp at 8 h [39]: 2
half-life [11]: 6.1 h
half-life at 2 µM [40]: 0.533 h
bioavailability [12]: 42%
EC50 (Hepatitis C virus [13]): 15 nM
half-life at 2 µM [14]: 3.65 h
Cmax [15]: 10 µM
EC50 (Hepatitis C virus [16]): 14 nM
Vd [41]: 0.28 L/kg
bioavailability (Macaca mulatta [42]): 11%
Kp [18]: 2.6
CC50 [26]: 56000 nM
half-life (Macaca mulatta [43]): 2 h
half-life at 2 µM [28]: 1.85 h
AUC [21]: 17 µM·h

Second part, led by results:

Vdss/dose (Cynomolgus monkey [1]): 0.6 L/kg
Cmax/dose (Cynomolgus monkey [2]): 4.8 µM
EC50 (Hepatitis C virus [3]): 29 nM
clearance [4]: 3.6 mL/min/kg
bioavailability [5]: 29%
IC50 [6]: 84 nM
AUC/dose (Cynomolgus monkey [7]): 26 µM·h
Cmax [8]: 3.2 µM
t1/2/dose (Cynomolgus monkey [9]): 3 h
AUC [10]: 38 µM·h
half-life [11]: 4.5 h
bioavailability [12]: 19%
EC50 (Hepatitis C virus [13]): 13 nM
half-life at 2 µM [14]: 2.92 h
Cmax [15]: 4.1 µM
EC50 (Hepatitis C virus [16]): 11 nM
bioavailability [17]: 72%
Kp [18]: 5.5
Cmax/dose (Rattus norvegicus): 3.2 µM
half-life at 2 µM [19]: 1.6 h
Kp at 6 h [20]: 5.5
AUC [21]: 9.6 µM·h
SMILES: CCOc1cc(NC(=O)C2(NC(=O)c3ccc4c(C5CCCC5)c(-c5ncc(Cl)cn5)n(C)c4c3)CCC2)ccc1/C=C/C(=O)O

half-life at 2 µM [22]: 2.42 h
IC50 [6]: 85 nM
Cmax [29]: 1.8 µM
logD [30]: 3
EC50 (Hepatitis C virus [13]): 33 nM
Papp A→B [24]: 15 ×10⁻⁶ cm/s
half-life at 2 µM [28]: 1.73 h
SMILES: CCOc1cc(NC(=O)C2(NC(=O)c3ccc4c(C5CCCC5)c(-c5ncc(Cl)cn5)n(C)c4c3)CCC2)ncc1/C=C/C(=O)O
CC50 [26]: > 10000 nM

— ChEMBL document CHEMBL3400098, “Aza follow-ups to BI 207524, a thumb pocket 1 HCV NS5B polymerase inhibitor. Part 1: Mitigating the genotoxic liability of an aniline metabolite” (Bioorg Med Chem Lett, 2015)
